Measured values reported in ChEMBL document CHEMBL5058577, “EUbOPEN Chemogenomics Library 2 (Multiplex)” (2022).

Tested on: Fibroblast
Assay: Multiplex assay against human fibroblast
Assay type: toxicity, cell-based
Procedure, shortened: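 Phenotypes for tubulin, mitochondrial mass and membrane permeability are expressed as per cents of healthy-nucleus cells. Cells were stained live at seeding with Hoechst33342, BioTracker Green Microtubule Cytoskeleton Dye, MitoTracker Red and Annexin V Alexa Fluor 680, then imaged after compound addition on a CQ1 microscope at 37°C and 5% CO2. Machine-learning gating in CellPathfinder separated Hoechst high-intensity objects from normal cells, divided normal cells by nuclear state (healthy, pyknosed, fragmented) and divided pyknosed cells into mitotic or apoptotic.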

[1] = 12 h, 1 µM, compound concentration 1 uM, replicate 1
[2] = 12 h, 1 µM, compound concentration 1 uM, replicate 2
[3] = 12 h, 10 µM, compound concentration 10 uM, replicate 1
[4] = 12 h, 10 µM, compound concentration 10 uM, replicate 2
[5] = 24 h, 1 µM, compound concentration 1 uM, replicate 1
[6] = 24 h, 1 µM, compound concentration 1 uM, replicate 2
[7] = 24 h, 10 µM, compound concentration 10 uM, replicate 1
[8] = 24 h, 10 µM, compound concentration 10 uM, replicate 2
[9] = 48 h, 1 µM, compound concentration 1 uM, replicate 1
[10] = 48 h, 1 µM, compound concentration 1 uM, replicate 2
[11] = 48 h, 10 µM, compound concentration 10 uM, replicate 1
[12] = 48 h, 10 µM, compound concentration 10 uM, replicate 2

C[C@H](NC(=O)c1c(C(F)F)nn(C)c1Oc1cccc(C(F)(F)F)c1)c1ccc(C(=O)O)cc1 [PALUPIPRANT]
Population Apoptotic (%) [1]: 26%
Population Fragmented Nuclei (%) [1]: 29%
Population Healthy Nuclei (%) [1]: 57%
Population Hoechst High Intensity Objects (%) [1]: 5%
Population Membrane Permeable-Phenotype (%) [1]: 0%
Population Mitochondria Different-Phenotype (%) [1]: 4%
Population Mitotic Cells (%) [1]: 73%
Population Normal (%) [1]: 94%
Population Pyknosed Nuclei (%) [1]: 12%
Population Tubulin-Different-Phenotype (%) [1]: 23%
Total Cell Count [1]: 187
Population Apoptotic (%) [2]: 24%
Population Fragmented Nuclei (%) [2]: 23%
Population Healthy Nuclei (%) [2]: 52%
Population Hoechst High Intensity Objects (%) [2]: 6%
Population Membrane Permeable-Phenotype (%) [2]: 11%
Population Mitochondria Different-Phenotype (%) [2]: 6%
Population Mitotic Cells (%) [2]: 75%
Population Normal (%) [2]: 93%
Population Pyknosed Nuclei (%) [2]: 23%
Population Tubulin-Different-Phenotype (%) [2]: 55%
Total Cell Count [2]: 148
Population Apoptotic (%) [3]: 45%
Population Fragmented Nuclei (%) [3]: 13%
Population Healthy Nuclei (%) [3]: 70%
Population Hoechst High Intensity Objects (%) [3]: 2%
Population Membrane Permeable-Phenotype (%) [3]: 2%
Population Mitochondria Different-Phenotype (%) [3]: 6%
Population Mitotic Cells (%) [3]: 55%
Population Normal (%) [3]: 97%
Population Pyknosed Nuclei (%) [3]: 16%
Population Tubulin-Different-Phenotype (%) [3]: 45%
Total Cell Count [3]: 126
Population Apoptotic (%) [4]: 35%
Population Fragmented Nuclei (%) [4]: 42%
Population Healthy Nuclei (%) [4]: 35%
Population Hoechst High Intensity Objects (%) [4]: 14%
Population Membrane Permeable-Phenotype (%) [4]: 13%
Population Mitochondria Different-Phenotype (%) [4]: 13%
Population Mitotic Cells (%) [4]: 64%
Population Normal (%) [4]: 85%
Population Pyknosed Nuclei (%) [4]: 22%
Population Tubulin-Different-Phenotype (%) [4]: 60%
Total Cell Count [4]: 149
Population Apoptotic (%) [5]: 40%
Population Fragmented Nuclei (%) [5]: 32%
Population Healthy Nuclei (%) [5]: 58%
Population Hoechst High Intensity Objects (%) [5]: 5%
Population Membrane Permeable-Phenotype (%) [5]: 1%
Population Mitochondria Different-Phenotype (%) [5]: 4%
Population Mitotic Cells (%) [5]: 60%
Population Normal (%) [5]: 94%
Population Pyknosed Nuclei (%) [5]: 8%
Population Tubulin-Different-Phenotype (%) [5]: 15%
Total Cell Count [5]: 178
Population Apoptotic (%) [6]: 42%
Population Fragmented Nuclei (%) [6]: 26%
Population Healthy Nuclei (%) [6]: 53%
Population Hoechst High Intensity Objects (%) [6]: 7%
Population Membrane Permeable-Phenotype (%) [6]: 8%
Population Mitochondria Different-Phenotype (%) [6]: 5%
Population Mitotic Cells (%) [6]: 57%
Population Normal (%) [6]: 92%
Population Pyknosed Nuclei (%) [6]: 20%
Population Tubulin-Different-Phenotype (%) [6]: 51%
Total Cell Count [6]: 141
Population Apoptotic (%) [7]: 60%
Population Fragmented Nuclei (%) [7]: 18%
Population Healthy Nuclei (%) [7]: 62%
Population Hoechst High Intensity Objects (%) [7]: 5%
Population Membrane Permeable-Phenotype (%) [7]: 2%
Population Mitochondria Different-Phenotype (%) [7]: 7%
Population Mitotic Cells (%) [7]: 39%
Population Normal (%) [7]: 94%
Population Pyknosed Nuclei (%) [7]: 18%
Population Tubulin-Different-Phenotype (%) [7]: 35%
Total Cell Count [7]: 131
Population Apoptotic (%) [8]: 38%
Population Fragmented Nuclei (%) [8]: 40%
Population Healthy Nuclei (%) [8]: 42%
Population Hoechst High Intensity Objects (%) [8]: 10%
Population Membrane Permeable-Phenotype (%) [8]: 13%
Population Mitochondria Different-Phenotype (%) [8]: 3%
Population Mitotic Cells (%) [8]: 61%
Population Normal (%) [8]: 89%
Population Pyknosed Nuclei (%) [8]: 17%
Population Tubulin-Different-Phenotype (%) [8]: 51%
Total Cell Count [8]: 138
Population Apoptotic (%) [9]: 53%
Population Fragmented Nuclei (%) [9]: 34%
Population Healthy Nuclei (%) [9]: 57%
Population Hoechst High Intensity Objects (%) [9]: 11%
Population Membrane Permeable-Phenotype (%) [9]: 0%
Population Mitochondria Different-Phenotype (%) [9]: 4%
Population Mitotic Cells (%) [9]: 46%
Population Normal (%) [9]: 88%
Population Pyknosed Nuclei (%) [9]: 7%
Population Tubulin-Different-Phenotype (%) [9]: 29%
Total Cell Count [9]: 184
Population Fragmented Nuclei (%) [10]: 30%
Population Healthy Nuclei (%) [10]: 50%
Population Hoechst High Intensity Objects (%) [10]: 3%
Population Membrane Permeable-Phenotype (%) [10]: 4%
Population Normal (%) [10]: 96%
Population Pyknosed Nuclei (%) [10]: 19%
Population Tubulin-Different-Phenotype (%) [10]: 53%
Total Cell Count [10]: 147
Population Apoptotic (%) [11]: 73%
Population Fragmented Nuclei (%) [11]: 20%
Population Healthy Nuclei (%) [11]: 60%
Population Hoechst High Intensity Objects (%) [11]: 4%
Population Membrane Permeable-Phenotype (%) [11]: 1%
Population Mitochondria Different-Phenotype (%) [11]: 8%
Population Mitotic Cells (%) [11]: 26%
Population Normal (%) [11]: 95%
Population Pyknosed Nuclei (%) [11]: 18%
Population Tubulin-Different-Phenotype (%) [11]: 46%
Total Cell Count [11]: 130
Population Apoptotic (%) [12]: 60%
Population Fragmented Nuclei (%) [12]: 45%
Population Healthy Nuclei (%) [12]: 45%
Population Hoechst High Intensity Objects (%) [12]: 13%
Population Membrane Permeable-Phenotype (%) [12]: 10%
Population Mitochondria Different-Phenotype (%) [12]: 6%
Population Mitotic Cells (%) [12]: 40%
Population Normal (%) [12]: 86%
Population Pyknosed Nuclei (%) [12]: 9%
Population Tubulin-Different-Phenotype (%) [12]: 50%
Total Cell Count [12]: 122

O=C(O)c1cc2ccccc2c(Cc2c(O)c(C(=O)O)cc3ccccc23)c1O [PAMOIC ACID]
Population Apoptotic (%) [1]: 54%
Population Fragmented Nuclei (%) [1]: 10%
Population Healthy Nuclei (%) [1]: 81%
Population Hoechst High Intensity Objects (%) [1]: 2%
Population Membrane Permeable-Phenotype (%) [1]: 0%
Population Mitochondria Different-Phenotype (%) [1]: 2%
Population Mitotic Cells (%) [1]: 45%
Population Normal (%) [1]: 97%
Population Pyknosed Nuclei (%) [1]: 7%
Population Tubulin-Different-Phenotype (%) [1]: 20%
Total Cell Count [1]: 147
Population Apoptotic (%) [2]: 32%
Population Fragmented Nuclei (%) [2]: 23%
Population Healthy Nuclei (%) [2]: 56%
Population Hoechst High Intensity Objects (%) [2]: 6%
Population Membrane Permeable-Phenotype (%) [2]: 6%
Population Mitochondria Different-Phenotype (%) [2]: 8%
Population Mitotic Cells (%) [2]: 67%
Population Normal (%) [2]: 93%
Population Pyknosed Nuclei (%) [2]: 19%
Population Tubulin-Different-Phenotype (%) [2]: 34%
Total Cell Count [2]: 154
Population Apoptotic (%) [3]: 40%
Population Fragmented Nuclei (%) [3]: 7%
Population Healthy Nuclei (%) [3]: 80%
Population Hoechst High Intensity Objects (%) [3]: 4%
Population Membrane Permeable-Phenotype (%) [3]: 1%
Population Mitochondria Different-Phenotype (%) [3]: 5%
Population Mitotic Cells (%) [3]: 60%
Population Normal (%) [3]: 95%
Population Pyknosed Nuclei (%) [3]: 11%
Population Tubulin-Different-Phenotype (%) [3]: 23%
Total Cell Count [3]: 132
Population Apoptotic (%) [4]: 37%
Population Fragmented Nuclei (%) [4]: 24%
Population Healthy Nuclei (%) [4]: 51%
Population Membrane Permeable-Phenotype (%) [4]: 3%
Population Mitochondria Different-Phenotype (%) [4]: 3%
Population Mitotic Cells (%) [4]: 62%
Population Pyknosed Nuclei (%) [4]: 24%
Population Tubulin-Different-Phenotype (%) [4]: 51%
Total Cell Count [4]: 156
Population Apoptotic (%) [5]: 33%
Population Fragmented Nuclei (%) [5]: 10%
Population Healthy Nuclei (%) [5]: 86%
Population Hoechst High Intensity Objects (%) [5]: 3%
Population Membrane Permeable-Phenotype (%) [5]: 0%
Population Mitochondria Different-Phenotype (%) [5]: 2%
Population Mitotic Cells (%) [5]: 66%
Population Normal (%) [5]: 96%
Population Pyknosed Nuclei (%) [5]: 4%
Population Tubulin-Different-Phenotype (%) [5]: 17%
Total Cell Count [5]: 156
Population Apoptotic (%) [6]: 32%
Population Fragmented Nuclei (%) [6]: 23%
Population Healthy Nuclei (%) [6]: 58%
Population Hoechst High Intensity Objects (%) [6]: 6%
Population Membrane Permeable-Phenotype (%) [6]: 9%
Population Mitochondria Different-Phenotype (%) [6]: 11%
Population Mitotic Cells (%) [6]: 68%
Population Normal (%) [6]: 93%
Population Pyknosed Nuclei (%) [6]: 18%
Population Tubulin-Different-Phenotype (%) [6]: 39%
Total Cell Count [6]: 147
Population Apoptotic (%) [7]: 50%
Population Fragmented Nuclei (%) [7]: 8%
Population Healthy Nuclei (%) [7]: 77%
Population Hoechst High Intensity Objects (%) [7]: 2%
Population Membrane Permeable-Phenotype (%) [7]: 1%
Population Mitochondria Different-Phenotype (%) [7]: 1%
Population Mitotic Cells (%) [7]: 50%
Population Normal (%) [7]: 97%
Population Pyknosed Nuclei (%) [7]: 13%
Population Tubulin-Different-Phenotype (%) [7]: 20%
Total Cell Count [7]: 138
Population Apoptotic (%) [8]: 40%
Population Fragmented Nuclei (%) [8]: 34%
Population Healthy Nuclei (%) [8]: 52%
Population Hoechst High Intensity Objects (%) [8]: 5%
Population Membrane Permeable-Phenotype (%) [8]: 3%
Population Mitochondria Different-Phenotype (%) [8]: 5%
Population Mitotic Cells (%) [8]: 59%
Population Normal (%) [8]: 94%
Population Tubulin-Different-Phenotype (%) [8]: 39%
Total Cell Count [8]: 170
Population Apoptotic (%) [9]: 25%
Population Fragmented Nuclei (%) [9]: 12%
Population Healthy Nuclei (%) [9]: 79%
Population Hoechst High Intensity Objects (%) [9]: 4%
Population Membrane Permeable-Phenotype (%) [9]: 0%
Population Mitochondria Different-Phenotype (%) [9]: 2%
Population Mitotic Cells (%) [9]: 75%
Population Normal (%) [9]: 95%
Population Pyknosed Nuclei (%) [9]: 8%
Population Tubulin-Different-Phenotype (%) [9]: 23%
Total Cell Count [9]: 155
Population Apoptotic (%) [10]: 38%
Population Fragmented Nuclei (%) [10]: 23%
Population Healthy Nuclei (%) [10]: 58%
Population Hoechst High Intensity Objects (%) [10]: 3%
Population Membrane Permeable-Phenotype (%) [10]: 9%
Population Mitochondria Different-Phenotype (%) [10]: 8%
Population Mitotic Cells (%) [10]: 61%
Population Normal (%) [10]: 96%
Population Pyknosed Nuclei (%) [10]: 17%
Population Tubulin-Different-Phenotype (%) [10]: 44%
Total Cell Count [10]: 152
Population Apoptotic (%) [11]: 50%
Population Fragmented Nuclei (%) [11]: 19%
Population Healthy Nuclei (%) [11]: 72%
Population Hoechst High Intensity Objects (%) [11]: 5%
Population Membrane Permeable-Phenotype (%) [11]: 2%
Population Mitochondria Different-Phenotype (%) [11]: 5%
Population Mitotic Cells (%) [11]: 50%
Population Normal (%) [11]: 94%
Population Pyknosed Nuclei (%) [11]: 7%
Population Tubulin-Different-Phenotype (%) [11]: 29%
Total Cell Count [11]: 136
Population Apoptotic (%) [12]: 60%
Population Fragmented Nuclei (%) [12]: 32%
Population Healthy Nuclei (%) [12]: 60%
Population Hoechst High Intensity Objects (%) [12]: 3%
Population Membrane Permeable-Phenotype (%) [12]: 3%
Population Mitochondria Different-Phenotype (%) [12]: 1%
Population Mitotic Cells (%) [12]: 40%
Population Normal (%) [12]: 96%
Population Pyknosed Nuclei (%) [12]: 6%
Population Tubulin-Different-Phenotype (%) [12]: 28%
Total Cell Count [12]: 156
